Source: ChEMBL document CHEMBL3585325, “Discovery of (1R,2S)-2-{[(2,4-Dimethylpyrimidin-5-yl)oxy]methyl}-2-(3-fluorophenyl)-N-(5-fluoropyridin-2-yl)cyclopropanecarboxamide (E2006): A Potent and Efficacious Oral Orexin Receptor Antagonist” (J Med Chem, 2015)
pIC50, pKi: −log10 of the molar value. ≈ marks a conversion by molar mass, not a printed value.

Experiments:
[1] = Metabolic stability in human liver microsomes assessed as residual ratio at 0.3 uM after 15 mins by LC-MS analysis; assay type: ADME; details: read-out: Stability
Outline: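 Human liver microsomes (0.2 mg/mL) incubated with test compound at 0.3 μM in 0.1% DMSO for 15 min at 37 °C, with and without an NADPH-generating system. Reaction stopped with acetonitrile/methanol (7:3) containing internal standard. Parent compound quantified by LC−MS. Value is the residual ratio in the presence versus absence of NADPH.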

[2] = Aqueous solubility of the compound in Japanese Pharmacopoeia 1st fluid at pH 1.2 by DMSO solution precipitation method; assay type: physicochemical
Outline: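 Solubility in Japanese Pharmacopoeia 1st fluid (aqueous HCl containing 34 mM NaCl), pH 1.2, measured at room temperature by precipitation from a DMSO solution.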

[3] = biological target: Cytochrome P450 2C9 (Homo sapiens, UniProt P11712); experiment: Inhibition of CYP2C9 in human liver microsomes using tolbutamide as susbtrate incubated for 30 mins prior to substrate addition for 10 mins by LC-MS/MS analysis; assay type: ADME
[4] = biological target: T1, Orexin receptor type 2 (Homo sapiens, UniProt O43614); experiment: Binding affinity to human OX2R by radioligand displacement binding assay
T1 sequence (O43614 whole entry): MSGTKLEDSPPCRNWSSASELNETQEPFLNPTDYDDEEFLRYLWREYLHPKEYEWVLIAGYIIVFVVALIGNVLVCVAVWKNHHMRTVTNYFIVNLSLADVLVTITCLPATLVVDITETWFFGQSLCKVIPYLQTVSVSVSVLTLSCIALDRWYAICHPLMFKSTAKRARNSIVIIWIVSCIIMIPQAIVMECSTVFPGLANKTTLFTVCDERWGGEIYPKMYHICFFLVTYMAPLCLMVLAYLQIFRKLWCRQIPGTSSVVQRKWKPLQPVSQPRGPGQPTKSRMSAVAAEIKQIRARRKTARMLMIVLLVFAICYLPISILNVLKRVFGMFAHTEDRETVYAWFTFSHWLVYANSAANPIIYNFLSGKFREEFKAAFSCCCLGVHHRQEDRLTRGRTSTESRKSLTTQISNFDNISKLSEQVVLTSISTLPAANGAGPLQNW

[5] = biological target: T2, Cytochrome P450 2C8 (Homo sapiens, UniProt P10632); experiment: Inhibition of CYP2C8 in human liver microsomes using rosiglitazone as susbtrate incubated for 30 mins prior to substrate addition for 10 mins by LC-MS/MS analysis; assay type: ADME
T2 sequence (P10632 whole entry): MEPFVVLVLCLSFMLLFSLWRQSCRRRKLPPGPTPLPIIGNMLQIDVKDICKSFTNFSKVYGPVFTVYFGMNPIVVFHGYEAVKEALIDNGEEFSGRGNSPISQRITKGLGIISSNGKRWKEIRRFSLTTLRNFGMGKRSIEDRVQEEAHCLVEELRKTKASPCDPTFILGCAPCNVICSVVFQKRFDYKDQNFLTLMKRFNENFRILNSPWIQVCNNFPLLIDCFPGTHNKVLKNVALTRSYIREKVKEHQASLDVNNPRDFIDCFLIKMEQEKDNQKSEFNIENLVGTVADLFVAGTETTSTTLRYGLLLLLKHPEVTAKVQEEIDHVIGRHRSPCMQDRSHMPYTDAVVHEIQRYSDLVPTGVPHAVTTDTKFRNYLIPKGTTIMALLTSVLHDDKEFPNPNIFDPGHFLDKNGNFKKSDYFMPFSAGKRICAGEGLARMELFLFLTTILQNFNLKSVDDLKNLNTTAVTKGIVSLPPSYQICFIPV

[6] = Activity at P-gp (unknown origin) assessed as corrected flux ratio; assay type: ADME; details: human
Outline: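 Reported as corrected flux ratio, i.e. the MDR1 flux ratio divided by the PK1 flux ratio.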

[7] = biological target: Cytochrome P450 2D6 (Homo sapiens, UniProt P10635); experiment: Inhibition of CYP2D6 in human liver microsomes using bufuralol as susbtrate incubated for 30 mins prior to substrate addition for 10 mins by LC-MS/MS analysis; assay type: ADME
[8] = biological target: T3, Orexin/Hypocretin receptor type 1 (Homo sapiens, UniProt O43613); experiment: Binding affinity to human OX1R by radioligand displacement binding assay
T3 sequence (O43613 whole entry): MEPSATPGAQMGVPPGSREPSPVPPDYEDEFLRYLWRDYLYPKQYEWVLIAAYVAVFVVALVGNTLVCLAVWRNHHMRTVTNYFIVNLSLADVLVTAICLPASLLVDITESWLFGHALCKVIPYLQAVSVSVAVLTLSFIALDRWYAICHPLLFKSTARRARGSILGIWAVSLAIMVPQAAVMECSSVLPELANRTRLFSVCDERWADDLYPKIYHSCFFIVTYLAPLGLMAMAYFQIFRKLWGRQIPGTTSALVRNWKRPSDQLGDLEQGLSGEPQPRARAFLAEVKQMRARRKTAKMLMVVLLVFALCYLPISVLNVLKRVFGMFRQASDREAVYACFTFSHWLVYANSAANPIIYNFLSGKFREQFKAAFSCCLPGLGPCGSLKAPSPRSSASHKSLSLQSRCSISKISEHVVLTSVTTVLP
Outline: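 Ki values come from single experiments run in triplicate.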

[9] = biological target: Cytochrome P450 2C19 (Homo sapiens, UniProt P33261); experiment: Inhibition of CYP2C19 in human liver microsomes using S-mephenytoin as susbtrate incubated for 30 mins prior to substrate addition for 10 mins by LC-MS/MS analysis; assay type: ADME
[10] = biological target: T4, Cytochrome P450 1A2 (Homo sapiens, UniProt P05177); experiment: Inhibition of CYP1A2 in human liver microsomes using phenacetin as susbtrate incubated for 30 mins prior to substrate addition for 10 mins by LC-MS/MS analysis; assay type: ADME
T4 sequence (P05177 whole entry): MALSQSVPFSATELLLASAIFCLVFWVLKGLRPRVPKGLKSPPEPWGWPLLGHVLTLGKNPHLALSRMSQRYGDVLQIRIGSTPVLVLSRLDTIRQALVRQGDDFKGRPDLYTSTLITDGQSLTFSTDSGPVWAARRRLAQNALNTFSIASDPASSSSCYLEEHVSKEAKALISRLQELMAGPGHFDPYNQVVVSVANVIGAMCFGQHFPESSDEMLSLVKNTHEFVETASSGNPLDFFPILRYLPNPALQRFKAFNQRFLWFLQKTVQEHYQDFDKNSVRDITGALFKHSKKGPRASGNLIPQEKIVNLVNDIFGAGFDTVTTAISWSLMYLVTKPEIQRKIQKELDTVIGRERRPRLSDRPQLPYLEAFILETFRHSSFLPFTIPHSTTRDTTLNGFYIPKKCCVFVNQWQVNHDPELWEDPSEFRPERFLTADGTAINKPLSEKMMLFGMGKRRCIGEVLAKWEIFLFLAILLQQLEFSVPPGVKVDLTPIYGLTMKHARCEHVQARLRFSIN

[11] = biological target: CYP3A (Homo sapiens, UniProt P08684+P20815+P24462+Q9HB55); experiment: Time dependent inhibition of CYP3A in human liver microsomes assessed as enzyme activity using midazolam as substrate at 10 uM incubated for 30 mins prior to substrate addition for 10 mins by LC-MS/MS analysis; assay type: ADME; design: scale not given: the % may be the effect or the level left; details: probe midazolam, read-out: Activity
Outline: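 Test compound at 10 μM preincubated 30 min at 37 °C with human liver microsomes (0.2 mg/mL), with or without an NADPH-generating system. Mixture then diluted 10-fold into a marker-substrate cocktail plus NADPH system and incubated 10 min at 37 °C. Midazolam served as the CYP3A probe. Metabolites measured by LC−MS/MS. Result is the residual activity with NADPH relative to without, as % of control.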

[12] = Aqueous solubility of the compound in Dulbecco's phosphate buffered saline at pH 7.4 by DMSO solution precipitation method; assay type: physicochemical
Outline: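 Solubility in Dulbecco's PBS at pH 7.4, measured at room temperature by precipitation from a DMSO solution.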

Cytochrome P450 2C9, sequence (P11712 whole entry): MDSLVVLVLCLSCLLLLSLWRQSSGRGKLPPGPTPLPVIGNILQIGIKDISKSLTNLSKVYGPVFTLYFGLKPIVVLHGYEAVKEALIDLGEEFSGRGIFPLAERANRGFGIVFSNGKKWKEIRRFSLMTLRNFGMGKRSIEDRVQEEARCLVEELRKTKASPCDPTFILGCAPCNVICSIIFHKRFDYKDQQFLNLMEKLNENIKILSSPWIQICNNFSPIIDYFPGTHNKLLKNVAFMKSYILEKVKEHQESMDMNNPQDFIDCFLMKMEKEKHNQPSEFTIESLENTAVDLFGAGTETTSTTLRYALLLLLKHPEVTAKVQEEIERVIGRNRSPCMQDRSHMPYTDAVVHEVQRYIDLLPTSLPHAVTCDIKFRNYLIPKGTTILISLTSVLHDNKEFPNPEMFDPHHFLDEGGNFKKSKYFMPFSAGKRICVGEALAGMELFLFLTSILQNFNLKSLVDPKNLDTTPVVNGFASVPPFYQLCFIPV
Cytochrome P450 2D6, sequence (P10635 whole entry): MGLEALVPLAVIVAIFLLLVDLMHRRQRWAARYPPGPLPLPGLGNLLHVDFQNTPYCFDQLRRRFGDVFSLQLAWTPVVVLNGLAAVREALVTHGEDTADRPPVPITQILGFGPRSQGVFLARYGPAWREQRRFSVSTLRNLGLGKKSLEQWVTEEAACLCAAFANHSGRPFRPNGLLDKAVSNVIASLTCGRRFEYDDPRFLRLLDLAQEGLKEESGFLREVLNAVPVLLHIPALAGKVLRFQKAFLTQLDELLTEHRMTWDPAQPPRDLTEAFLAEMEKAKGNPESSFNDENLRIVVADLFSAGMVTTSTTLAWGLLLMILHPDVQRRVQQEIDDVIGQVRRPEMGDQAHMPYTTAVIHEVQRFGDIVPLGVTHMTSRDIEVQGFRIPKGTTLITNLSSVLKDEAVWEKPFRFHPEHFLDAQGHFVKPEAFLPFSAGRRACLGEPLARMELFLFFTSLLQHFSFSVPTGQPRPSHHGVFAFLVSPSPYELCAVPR
Cytochrome P450 2C19, sequence (P33261 whole entry): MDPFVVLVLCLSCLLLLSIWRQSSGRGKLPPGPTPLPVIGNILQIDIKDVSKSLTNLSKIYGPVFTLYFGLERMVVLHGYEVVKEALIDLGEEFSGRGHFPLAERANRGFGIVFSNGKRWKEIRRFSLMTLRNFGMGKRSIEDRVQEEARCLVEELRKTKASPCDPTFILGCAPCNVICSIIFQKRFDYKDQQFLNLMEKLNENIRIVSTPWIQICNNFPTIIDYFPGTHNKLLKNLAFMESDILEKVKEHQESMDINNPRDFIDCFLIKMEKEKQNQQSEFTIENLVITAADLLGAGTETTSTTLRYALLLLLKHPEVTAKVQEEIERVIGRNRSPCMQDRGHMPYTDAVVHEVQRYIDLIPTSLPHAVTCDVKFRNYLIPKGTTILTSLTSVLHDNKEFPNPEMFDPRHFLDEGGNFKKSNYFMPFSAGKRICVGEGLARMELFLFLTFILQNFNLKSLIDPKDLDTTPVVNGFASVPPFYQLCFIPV

remaining at 0.25 h, 0.3 µM [1]: 80% | solubility kinetic [2]: 25 µM (≈ 10.7 µg/mL) | pIC50 [3]: < 5.00 | pKi [4]: 8.30 | pIC50 [5]: 5.10 | Ratio [6]: 1 | pIC50 [7]: < 5.00 | pKi [8]: 6.97 | pIC50 [9]: 5.07 | pIC50 [10]: < 5.00 | activity at 10 min, 10 µM [11]: 49% | solubility kinetic [12]: 15 µM (≈ 6.44 µg/mL)
Compound: COc1ccc(OC[C@@]2(c3ccccc3)C[C@H]2C(=O)Nc2ccc(C#N)cn2)cc1OC
